Screening data deposited in PubChem by Sanford-Burnham Center for Chemical Genomics.
Sampled rows, rich in hits. Any-hit rate of the full collection: about 2.3%.
Scp-1 inhibitor – Scp-1 (human) phosphatase inhibition; actives 0.88% (n = 340,000); Q9GZU7; Recombinant Scp1, phosphopeptide, malachite green phosphate absorbance; inhibition, % at 20 µM;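 active = inhibition above about 50% at 20 µM, limit read from the data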;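 also: plate controls were DMSO wells with enzyme for no effect and wells lacking enzyme for full effect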
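System: SCP-1 catalytic domain; Reagent: Phospho 17-mer peptide substrate; Doses: one concentration, 20 µM, with 1.0% DMSO; Incubation: 45 min room-temperature reaction, 5 min colour, 30 min stabiliser; Signal: Phosphate-binding colour reagent, absorbance read at 630 nm.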
SUMO1-SIM PPI – alters human SUMO1 binding to SIM partners. actives 0.33% (n = 360,000). P63165. AID 602429. SUMO1 binding to a labelled peptide, TR-FRET, 1 h. inhibition, % at 20 µM; in the data active = inhibition above about 37%
Target sequence (P63165 whole entry, looked up): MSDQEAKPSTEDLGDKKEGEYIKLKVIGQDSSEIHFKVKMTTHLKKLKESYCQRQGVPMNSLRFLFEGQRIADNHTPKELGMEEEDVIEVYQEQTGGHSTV
DNMT1 inh – DNMT1 (human) enzyme inhibition; P26358; DNMT1 molecular beacon, Hinp1I cleavage, fluorescence; inhibition (reported as % activation of signal), % at 10 µM; actives 0.83% (n = 360,000); AID 588458; in the data active = inhibition above about 50%
Rpn11 inh – Rpn11 (human) deubiquitinase inhibition. actives 0.59% (n = 360,000). human 26S proteasome, Ub4-pepOG fluorescence polarization; 20S core pre-blocked with epoxomicin. inhibition, % at 20 µM. O00487;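 active = inhibition at 20 µM, scaled to each plate's controls, above about 33%, limit read from the data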
Target sequence (O00487 whole entry, looked up): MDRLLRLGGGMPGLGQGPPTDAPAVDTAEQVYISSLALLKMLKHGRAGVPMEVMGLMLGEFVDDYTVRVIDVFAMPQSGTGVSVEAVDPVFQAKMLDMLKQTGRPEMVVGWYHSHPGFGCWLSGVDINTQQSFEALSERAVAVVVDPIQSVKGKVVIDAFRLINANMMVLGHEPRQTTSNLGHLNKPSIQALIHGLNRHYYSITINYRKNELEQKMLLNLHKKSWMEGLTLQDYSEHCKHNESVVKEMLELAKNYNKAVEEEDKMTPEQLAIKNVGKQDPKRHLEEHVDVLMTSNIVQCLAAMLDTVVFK
STEP inh – blocks human striatal-enriched tyrosine phosphatase. P54829. recombinant STEP, OMFP fluorogenic substrate, fluorescence. inhibition, % at 20 µM. actives 0.25% (n = 360,000). AID 588621;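 active = inhibition at 20 µM, scaled per plate between control wells, above about 37%, limit read from the data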;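 also: 0% = DMSO with enzyme and substrate and 100% = substrate only without enzyme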
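Material: STEP (striatal-enriched tyrosine phosphatase) enzyme, cell-free | Medium: 50 mM Bis-Tris pH 6.0 with 2.5 mM DTT and 0.005% Tween 20 | Read-out: Percent inhibition scaled to no-enzyme and uninhibited-enzyme controls, plate-pattern corrected | Signal: Fluorescence read at 480 nm ex / 540 nm em | Times: 20 min reaction, room temperature, in the dark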
LMPTP block – blocks human LMPTP phosphatase. inhibition, % at 20 µM. P24666. actives 0.22% (n = 360,000). recombinant LMPTP-A, OMFP fluorogenic substrate, fluorescence intensity;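 active = compounds that cut the enzyme signal by at least half of the control window in the single-dose screen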;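 also: plate controls were DMSO wells with enzyme plus substrate for no effect and substrate without enzyme for full effect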
Target sequence (P24666 whole entry, looked up): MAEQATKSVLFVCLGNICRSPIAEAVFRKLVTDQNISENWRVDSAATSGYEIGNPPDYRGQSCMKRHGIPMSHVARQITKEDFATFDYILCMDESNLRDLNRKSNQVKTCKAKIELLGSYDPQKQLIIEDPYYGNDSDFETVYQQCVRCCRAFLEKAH
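Material: LMPTP-A; amount: 0.625 nM enzyme; doses: single 20 µM dose; times: reaction 50 min, room temperature, dark; technique: fluorescence intensity of OMFP turnover product; benchmarks: no-enzyme and uninhibited controls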
Rpn11 inh conf – confirmation of human proteasome Rpn11 inhibitors. shares compounds with Rpn11 inh. purified human 26S proteasome, Ub4-pepOG fluorescence polarization; proteasome pretreated with epoxomicin. inhibition, % at 20 µM. actives 29% (n = 1,900). AID 602318
MMP-2 counter – counter-screen for RPN11 inhibitors: inhibition of human MMP-2 | shares compounds with Rpn11 inh | recombinant MMP-2, FRET peptide cleavage fluorescence | inhibition, % at 20 µM | actives 4% (n = 1,900) | AID 602330;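 also: human MMP-2 activated beforehand with APMA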
Thrombin inh – thrombin (bovine) inhibition counter-screen | bovine thrombin cleavage of Ub4-pepOG, fluorescence polarization | actives 13% (n = 1,900) | inhibition, % at 20 µM | AID 602333 | shares compounds with Rpn11 inh;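 active = mean inhibition at least 40% at 20 µM, or signal 3 deviations below plate average, so some actives read negative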;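 also: plate controls were thrombin with DMSO for no effect and buffer wells lacking thrombin for full effect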
* = called active by the depositor; / = not tested or not shown; + = active, no number; ! = not confirmed by another sample. Rule as the data show it, unless noted: active = inhibition above about 40%; inactive = the rest.

SMILES	Scp-1 inhibitor	SUMO1-SIM PPI	DNMT1 inh	Rpn11 inh	STEP inh	LMPTP block	Rpn11 inh conf	MMP-2 counter	Thrombin inh
C#CCn1c(=NC(=O)c2cc(-c3cccs3)nc3ccccc23)sc2cc(S(N)(=O)=O)ccc21	16	2	-3	70*	-1	3	23	-14	9
COc1ccc(/C=C2\Sc3ccc(C(=O)NCCN4CCCCCC4)cc3N(C)C2=O)cc1	0	-50	18	42*	7	5	40	-82	31
CCn1cc(C(=O)O)c(=O)c2cnc(N3CCN(C(=S)NC(=O)c4ccccc4Cl)CC3)nc21	-7	/	/	/	/	/	/	/	/
O=C(Cc1ccc(Br)cc1)NC1CCSC1=O (stereo unspecified)	-1	9	-2	5	-2	-1	/	/	/
CC1CCCCC1NC(=O)CSc1nnc(COc2ccc(Cl)cc2)o1 (stereo unspecified)	-7	4	-2	-2	0	1	/	/	/
Cc1ccc(-c2ccc(/C=C/C(=O)c3ccccc3)o2)cc1	-11	0	4	76*	-1	2	28	-15	-2
CC(C)(C)OC(=O)n1cccc1/C=C1\c2ccccc2C(=O)N1c1ccccc1	-4	0	-15	41*	0	2	34	21	7
COc1ccc(C)cc1Nc1n[n+](-c2ccccc2)c(-c2ccc(N(C)C)cc2)s1	14	-44	60*	60*	-1	6	75*	3	127*
COC(=O)c1c(-c2cccnc2)csc1NC(=O)c1ccc2c(c1)OCO2	0	-2	15	52*	3	1	52*	-20	21
COc1ccc(CCC(=O)Nc2ccc(S(=O)(=O)N3CCCC3)cc2)cc1OC	-13	5	-3	-10	3	-1	/	/	/
O=Cc1c(Cl)[nH]c(=O)n1-c1ccccc1	-8	-6	1	-6	1	-2	/	/	/
O=C1c2ccccc2/C(=C\c2ccc(Br)s2)N1c1ccccc1	-7	-10	-13	41*	0	3	-3	1	2
O=C(N/C(=N\O)c1ccccc1)Nc1ccc(Cl)cc1	1	-4	-2	37*	-3	0	-12	-47	-14
CCC(CC)C(=O)c1c[nH]c(C(=O)NCc2ccco2)c1	-25	-2	1	1	-1	-1	/	/	/
Cc1cc(/C=C2\C(=N)N3N=C(C(C)C)SC3=NC2=O)c(C)n1Cc1ccccc1	-4	5	0	4	-2	-1	/	/	/
COc1ccc(-c2csc(NCCc3nc4cc(Cl)c(N5CCCCC5)cc4n3CCOCCO)n2)cc1	-3	-3	-9	42*	-2	1	7	5	1
O=C1c2ccccc2[C@@H]2C[C@@H](O)[C@H](Nc3cccc4ccccc34)CCN12	4	-3	-21	10	2	1	/	/	/
Cc1c(N=C/C=C2/N(C)c3ccccc3C2(C)C)c(=O)n(-c2ccccc2)n1C	0	-13	-2	47*!	-1	-1	33	-8	30
Cc1cc(C=C2C(=O)c3ccccc3C2=O)c(C)n1-c1ccc(C(=O)O)cc1	5	-2	16	40*	7	3	9	-22	12
Cc1cc(/C=C2\Cc3ccccc3C2=O)c(C)n1-c1ccccc1	-2	-12	4	56*	6	2	124*	1	105*
Cc1c(NC(=O)C(C)N(c2ccccc2)S(C)(=O)=O)c(=O)n(-c2ccccc2)n1C (stereo unspecified)	-9	-2	0	-3	-1	-1	/	/	/
COCCCn1c(=O)c2ccccc2n2c(=S)[nH]nc12	-1	6	0	4	-2	-2	/	/	/
CCCCNC(=O)NS(=O)(=O)c1ccc(NC(=O)CCC(=O)c2cccs2)cc1	-7	4	1	3	-1	-1	/	/	/
CC1(C)CC(=O)C=C(NNC(=O)c2ccccc2)C1	-5	0	5	-12	-3	-2	/	/	/
CC1CCN(CCCNC(=O)c2coc3nc4ccccc4nc23)CC1	10	-13	5	2	0	-6	/	/	/
SMILES	Scp-1 inhibitor	SUMO1-SIM PPI	DNMT1 inh	Rpn11 inh	STEP inh	LMPTP block	Rpn11 inh conf	MMP-2 counter	Thrombin inh
CC1=C(C(=O)Nc2ccccc2C)C(c2ccc(C)o2)n2c(s/c(=C/c3ccccc3)c2=O)=N1 (stereo unspecified)	-5	-1	-3	3	-2	1	/	/	/
COc1ccc2[nH]c3c(c2c1)CCNC3=O	-7	4	-5	6	2	0	/	/	/
CCN(CC)C(=O)COc1c(-c2ccco2)oc2ccccc2c1=O	0	-23	2	5	0	-2	/	/	/
ClCC1NCC(c2ccccc2Cl)c2c1[nH]c1ccccc21 (stereo unspecified)	-1	-2	-8	72*	-5	2	33	38	18
O=C(CCN1C(=O)/C(=C/c2cccs2)SC1=S)Nc1cccc(C(=O)O)c1	36	-2	2	42*	5	1	47*	-6	51*
Cc1cc(/C=C2\C(=N)N3C(SCc4ccccc4)=NSC3=NC2=O)c(C)n1Cc1ccccc1	-4	-22	14	44*	3	2	-1	-28	-36
O=C(Nc1nccs1)c1cc(-c2ccccc2)nc2ccccc12	-5	-4	-1	-8	-2	3	/	/	/
CCN1CCN(Cc2c3ccccc3cc3ccccc23)CC1	-7	-22	12	-9	-2	-4	/	/	/
COc1ccccc1CNC(=O)[C@H](C)NC(=O)C1CCN(C(=O)[C@@H](N)CC(C)C)CC1	-13	-4	-4	6	2	-1	/	/	/
CC(=O)Nc1ccc(C(=O)N/N=C/c2cccnc2)cc1	6	-4	2	6	-3	-2	/	/	/
COc1ccc(N(CC(=O)NCCSc2ccccn2)S(=O)(=O)c2ccccc2)c(OC)c1	0	2	2	6	-1	0	/	/	/
O=C(O)C1CC(Br)C(Br)CC1C(=O)O (stereo unspecified)	/	5	10	-3	-2	-1	/	/	/
Cc1ccc(C(=O)N=c2sccn2C)cc1S(=O)(=O)N1CCOCC1	10	6	0	68*	-9	-1	1	30	14
Cc1ccc(NC(=O)CCCN2C(=O)/C(=C/C=C/c3ccccc3)SC2=S)cc1	-7	1	-7	32	1	1	/	/	/
Cc1ccc(C(=O)COC(=O)c2cc(=O)[nH]c3ccccc23)cc1C	81*	10	22	100*	25	24	59*	13	4
COCCn1c(=NC(=O)c2cccs2)sc2cc(NC(C)=O)ccc21	-5	-1	-6	2	-1	0	/	/	/
CCOc1ccc(C(=O)NCc2ccco2)cc1Cl	6	1	8	-1	0	0	/	/	/
